From ChEMBL document CHEMBL3244313, “Synthesis of some carbon-3 substituted 1,4-benzodiazepin-2-ones and their central nervous system effects” (J Med Chem, 1979) come the findings set out here.

For series [1], the system named is Mus musculus. Description: Anticonvulsant activity in po dosed albino Swiss-Webster mouse assessed as reduction of pentylenetetrazole-induced seizure. It counts as functional, organism-based. The procedure, abridged:
(§1)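 Oral dosing in male and female albino Swiss-Webster mice weighing 25–30 g, six mice per group. ED50 determined with 95% confidence limits.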

Series [2] concerns Mus musculus. The experiment in a line: Anticonvulsant activity in po dosed albino Swiss-Webster mouse assessed as reduction of maximum electro shock-induced seizure. It counts as functional, organism-based. The procedure, abridged: as §1
The subject of series [3] is Mus musculus. The experiment in a line: Anticonvulsant activity in po dosed albino Swiss-Webster mouse assessed as reduction of minimum electro shock-induced seizure. The format is functional, organism-based. The procedure, abridged:
as §1

In series [4] the test system is Mus musculus. Description: Muscle relaxing activity in po dosed albino Swiss-Webster mouse. The format is functional, organism-based. The procedure, abridged: as §1
The test system of series [5] is Mus musculus. The experiment in a line: Potency index, ratio of chlordiazepoxide ED50 to compound ED50 for behavioral activity in po dosed albino Swiss-Webster mouse by fighting test. The format is functional.
In series [6] the test system is Mus musculus. Description: Potency index, ratio of chlordiazepoxide ED50 to compound ED50 for hypnotic activity in po dosed albino Swiss-Webster mouse. It counts as functional.
Series [7] is described as follows: Toxicity in po dosed albino Swiss-Webster mouse. It counts as organism-based. Particulars: in vivo.
Series [8] can be described thus: 1-Octanol-aqueous phosphate buffer partition coefficient, log P of the compound at pH 7.35. It counts as physicochemical. The procedure, abridged:
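Concentrations in each phase (C_oct, C_w) measured by UV spectrophotometry. P_oct = C_oct/C_w, reported as log P_oct.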

Series [9] relates to Mus musculus. The experiment in a line: Potency index, ratio of chlordiazepoxide ED50 to compound ED50 for anticonvulsant activity in po dosed albino Swiss-Webster mouse assessed as reduction of pentylenetetrazole-induced seizure. It counts as functional.
Series [10] concerns Mus musculus. The experiment in a line: Potency index, ratio of chlordiazepoxide ED50 to compound ED50 for anticonvulsant activity in po dosed albino Swiss-Webster mouse assessed as reduction of maximum electro shock-induced seizure. It counts as functional.
Series [11] deals with Mus musculus. The experiment in a line: Potency index, ratio of chlordiazepoxide ED50 to compound ED50 for anticonvulsant activity in po dosed albino Swiss-Webster mouse assessed as reduction of minimum electro shock-induced seizure. It counts as functional.
Series [12] has as its system Mus musculus. The experiment in a line: Potency index, ratio of chlordiazepoxide ED50 to compound ED50 for muscle relaxing activity in po dosed albino Swiss-Webster mouse. It counts as functional.

Calls of active or inactive are those of the source. The calls are words filed in the database; no cut-off is given here.

What is called LD50 is the dose expected to kill half of the subjects tested. For orientation: logD means the decadic logarithm of the distribution of all forms, ionised or not, between an organic phase and buffer at a given pH. Take `CC1(C)OCC(COC2N=C(c3ccccc3Cl)c3cc(Cl)ccc3NC2=O)O1` (centres undefined): the result in the series on Mus musculus [1], with Mus musculus [2], with Mus musculus [3] and with Mus musculus [4] was inactive. Moreover, the “Ratio ED50” value with Mus musculus [5] is recorded as 2.3; in the series with Mus musculus [6], 2. Besides, the LD50 in [7] was found to be 7590 µmol/kg. Also, in series [8], the logD was 2.48.

In the case of `CC(=O)OC[C@H]1O[C@H](OCCOC2N=C(c3ccccc3)c3cc(Cl)ccc3NC2=O)[C@H](OC(C)=O)[C@@H](OC(C)=O)[C@@H]1OC(C)=O` (mixture of isomers), the “Ratio ED50” value is recorded as 13.4 in the series with Mus musculus [9]; 3.6 in the series with Mus musculus [10]; 0.98 in the series with Mus musculus [11]; 0.68 in the series with Mus musculus [12]; 1.78 in the series on Mus musculus [5]; 0.9 in the series on Mus musculus [6]. For the same compound, in series [7], the LD50 came out at 17300 µmol/kg.

With `O=C1Nc2ccc(Cl)cc2C(c2ccccc2Cl)=NC1OCCO` (centres undefined), the “Ratio ED50” value in the series on Mus musculus [9] was 33.6; in the series on Mus musculus [10], 1.2; in the series with Mus musculus [11] it was 2.8; in the series with Mus musculus [12] it was 1.86; in the series on Mus musculus [5] it was 17.8; in the series with Mus musculus [6] it was 0.65. This compound gave an LD50 in [7] of 9360 µmol/kg. In [8], this compound yielded a logD of 2.04.

Regarding `CN1C(=O)C(OCC(O)CO)N=C(c2ccccc2)c2cc(Cl)ccc21` (centres undefined), the “Ratio ED50” value was 10.3 in the series with Mus musculus [9]; 0.38 with Mus musculus [10]; 0.8 in the series on Mus musculus [12]; 1 in the series on Mus musculus [5]; 0.42 with Mus musculus [6]. For the same compound, the result in the series with Mus musculus [3] was inactive. In series [7], this compound returned an LD50 of 16000 µmol/kg. Further, the logD in [8] worked out at 1.74.

In series [8], `CNC1=Nc2ccc(Cl)cc2C(c2ccccc2)=[N+]([O-])C1` [CHLORDIAZEPOXIDE] yielded a logD of 2.5.

As to `CN1C(=O)C(OCC2COC(C)(C)O2)N=C(c2ccccc2)c2cc(Cl)ccc21` (centres undefined), the result in the series on Mus musculus [1], in the series on Mus musculus [2], with Mus musculus [3] and with Mus musculus [4] was inactive. In addition, the figures for the “Ratio ED50” value in the series on Mus musculus [5] and in the series with Mus musculus [6] were 1.9 and 2.3, respectively. Further, the LD50 in series [7] worked out at 9160 µmol/kg. The compound also had a logD in series [8] of 2.37.

Turning to `CC(=O)OC[C@H]1O[C@@H](OCCOC2N=C(c3ccccc3)c3cc(Cl)ccc3NC2=O)[C@H](OC(C)=O)[C@@H](OC(C)=O)[C@@H]1OC(C)=O` (mixture of isomers), the “Ratio ED50” value with Mus musculus [9] came to 13.8; in the series on Mus musculus [10], 3.4; in the series with Mus musculus [11], 1.02; with Mus musculus [12], 0.75; in the series with Mus musculus [5], 1.83; with Mus musculus [6], 0.76. Further, the LD50 in [7] is 17200 µmol/kg.

For `O=C1Nc2ccc(Cl)cc2C(c2ccccc2)=NC1OCCO` (centres undefined), the “Ratio ED50” value in the series with Mus musculus [9] is on record as 10.3; in the series with Mus musculus [10], 0.58; with Mus musculus [11] it was 0.4; in the series with Mus musculus [12], 1.3; in the series on Mus musculus [5] it was 1.7; with Mus musculus [6], 0.35. In series [7], this compound returned an LD50 of 18100 µmol/kg. This compound yielded a logD in series [8] of 1.99.

Consider `CN1C(=O)C(OCCO)N=C(c2ccccc2)c2cc(Cl)ccc21` (centres undefined), for which the “Ratio ED50” value in the series with Mus musculus [9] was determined as 12.5; in the series with Mus musculus [10] it was 0.8; in the series with Mus musculus [11] it was 8.3; with Mus musculus [12], 1.1; in the series on Mus musculus [5], 1.5; with Mus musculus [6], 0.4. Also, the LD50 in series [7] turned out to be 17400 µmol/kg. In series [8], this compound returned a logD of 1.98.

With `O=C1Nc2ccc(Cl)cc2C(c2ccccc2Cl)=NC1OCC(O)CO` (centres undefined), the “Ratio ED50” value amounted to 36.8 in the series with Mus musculus [9]; 4.68 in the series on Mus musculus [10]; 0.86 in the series on Mus musculus [11]; 1.25 in the series with Mus musculus [12]; 15.3 with Mus musculus [5]; 0.58 in the series with Mus musculus [6]. For the same compound, in series [7], the LD50 was found to be 7820 µmol/kg. This compound registered a logD in series [8] of 1.96.

On to `CN1C(=O)C(OC(=O)C(Cl)(Cl)Cl)N=C(c2ccccc2)c2cc(Cl)ccc21` (centres undefined), for which the “Ratio ED50” value stood at 15.3 with Mus musculus [9]; 5.2 in the series on Mus musculus [10]; 1.62 with Mus musculus [11]; 1.93 with Mus musculus [12]; 1.3 with Mus musculus [5]; 0.9 with Mus musculus [6]. In series [7], this compound yielded an LD50 of 5600 µmol/kg.

As for `O=C1Nc2ccc(Cl)cc2C(c2ccccc2)=NC1OC(=O)C(Cl)(Cl)Cl` (centres undefined), the “Ratio ED50” value in the series on Mus musculus [9] is recorded as 16.5; in the series with Mus musculus [10], 5.7; in the series with Mus musculus [11] it was 1.32; in the series with Mus musculus [12] it was 1.6; in the series with Mus musculus [5], 1.92; with Mus musculus [6], 0.73. In addition, the LD50 in series [7] was 6850 µmol/kg.

`O=C1Nc2ccc(Cl)cc2C(c2ccccc2)=NC1OCC(O)CO` (centres undefined): the “Ratio ED50” value with Mus musculus [9] is 12.5; in the series with Mus musculus [10], 2.3; in the series on Mus musculus [11], 0.52; in the series on Mus musculus [12] it was 0.7; in the series with Mus musculus [5], 1.4; with Mus musculus [6] it was 0.51. In [7], the LD50 came to 16600 µmol/kg. This compound returned a logD in series [8] of 1.71.

For `CC1(C)OCC(COC2N=C(c3ccccc3)c3cc(Cl)ccc3NC2=O)O1` (centres undefined), the result with Mus musculus [1], in the series on Mus musculus [2], in the series on Mus musculus [3] and in the series with Mus musculus [4] was inactive. Also, the “Ratio ED50” value in the series on Mus musculus [5] came to 1.7; with Mus musculus [6], 0.52. In [7], this compound registered an LD50 of 9980 µmol/kg. In addition, in series [8], the logD amounted to 2.14.

With `CN1CCN=C(c2ccccc2)c2cc(Cl)ccc21` [MEDAZEPAM], the “Ratio ED50” value in the series on Mus musculus [9] was determined as 6.2; in the series with Mus musculus [10] it was 0.81; in the series on Mus musculus [11], 0.32; with Mus musculus [12], 1.3; with Mus musculus [5], 1; in the series on Mus musculus [6], 0.3. The LD50 in [7] was found to be 5240 µmol/kg. In series [8], this compound came in with a logD of 4.05.
